How the values were obtained:
BaF3/TEL-AXL cells = assay: BaF3/TEL-AXL cell viability; format: cell-based; conditions: 48 h, read-out: IC50 Cell viability
AXL signaling pathway = assay: GAS6-stimulated AXL signaling in NCI-H1299 cells, Western blot; format: cell-based; conditions: NCI-H1299, 1 h treatment, GAS6 500 ng/mL 15 min
In short: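 NCI-H1299 cells in exponential growth were serum-deprived for 24 h, then given the test compound for 1 h and stimulated with GAS6 500 ng/mL for 15 min. Lysis was in 1× SDS sample buffer, followed by 10% SDS-PAGE and nitrocellulose transfer.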

[1] = system: BaF3/TEL-AXL mouse xenograft; assay: BaF3/TEL-AXL cell-derived mouse xenograft model
[2] = Pharmacokinetics in ICR mice; format: in vivo; conditions: mouse, serum

Row | IC50 (BaF3/TEL-AXL cells) | AUC(0-inf) ([2]; iv, 5 mg/kg) | AUC(0-t) ([2]; iv, 5 mg/kg) | clearance ([2]; iv, 5 mg/kg) | half-life ([2]; iv, 5 mg/kg) | AUC(0-inf) ([2]; po, 10 mg/kg) | AUC(0-t) ([2]; po, 10 mg/kg) | Cmax ([2]; po, 10 mg/kg) | Tmax ([2]; po, 10 mg/kg) | bioavailability ([2]; po, 10 mg/kg) | half-life ([2]; po, 10 mg/kg) | SMILES | p-AKT level (AXL signaling pathway) | p-STAT3 level (AXL signaling pathway) | TGI ([1]; 50 mg/kg po bid) | TGI ([1]; 4 mg/kg po qd, 7 consecutive days) | TGI ([1]; 20 mg/kg po qd, 7 consecutive days) | body weight of tumor-bearing mice during the treatment ([1]; 4 and 20 mg/kg po qd)
1 | 95.1 ± 3.7 nM | – | – | – | – | – | – | – | – | – | – | Nc1nc(Nc2ccc3c(c2)CC[C@@H](N2CCCC2)CC3)nn1-c1cc2c(nn1)-c1ccccc1CCC2 [BGB324, reference compound] | significantly inhibited | significantly inhibited | 92.0% | – | – | –
2 | < 0.1 nM | 42100 ng·h/mL | 34800 ng·h/mL | 2.05 mL/min/kg | 10.4 h | 16000 ng·h/mL | 15900 ng·h/mL | 2970 ng/mL | 2 h | 22.9% | 3.24 h | COc1cc2ncnc(Oc3ccc(NC(=O)c4c5n(n(-c6cccc(F)c6)c4=O)CCCC5)cc3F)c2cc1OC [Compound 18] | – | – | – | 89.5% | 93.4% | no significant body weight loss
